Active and inactive are the calls of the source. No cut-off for these calls is given here.
Legend:
[1] = target: T1, Peroxisome proliferator-activated receptor gamma (Homo sapiens, UniProt P37231); test: Binding affinity to human PPARgamma by scintillation proximity assay
T1 sequence (P37231 whole entry): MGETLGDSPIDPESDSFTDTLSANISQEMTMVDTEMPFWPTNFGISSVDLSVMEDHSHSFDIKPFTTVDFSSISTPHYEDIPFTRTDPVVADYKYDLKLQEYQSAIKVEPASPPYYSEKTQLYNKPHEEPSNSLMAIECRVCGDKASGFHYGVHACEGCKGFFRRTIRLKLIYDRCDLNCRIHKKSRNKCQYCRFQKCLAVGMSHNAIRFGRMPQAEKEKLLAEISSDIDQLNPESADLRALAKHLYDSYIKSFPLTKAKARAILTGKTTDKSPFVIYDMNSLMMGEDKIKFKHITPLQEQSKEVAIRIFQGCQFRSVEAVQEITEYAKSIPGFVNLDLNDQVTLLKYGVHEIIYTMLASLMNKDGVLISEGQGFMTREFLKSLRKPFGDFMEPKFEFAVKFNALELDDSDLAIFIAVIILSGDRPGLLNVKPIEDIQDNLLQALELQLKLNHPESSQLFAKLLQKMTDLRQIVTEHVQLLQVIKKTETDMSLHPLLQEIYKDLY
How it was run: (§1)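 Scintillation proximity binding assay on PPAR receptors giving IC50; mean of three determinations.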

[2] = target: T1, Peroxisome proliferator-activated receptor gamma; test: Agonist activity at human PPARgamma expressed in COS-1 cells co-expressing with Gal4 by transactivation assay; type: functional, cell-based
How it was run: (§2)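 GAL4-PPAR chimeric receptor transactivation in transiently co-transfected COS-1 cells with a GAL4-responsive reporter; potency as EC50 and maximum activation expressed relative to rosiglitazone; triplicate, mean reported.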

[3] = target: T2, Peroxisome proliferator-activated receptor gamma (Homo sapiens) (UniProt P37231); test: Agonist activity at human PPARgamma expressed in COS-1 cells co-expressing with Gal4 by transactivation assay relative to rosiglitazone; type: functional, cell-based; how it was run: as §2
T2 sequence (whole entry): T1 sequence (P37231 whole entry)

[4] = target: T3, Peroxisome proliferator-activated receptor alpha (Homo sapiens, UniProt Q07869); test: Binding affinity to human PPARalpha expressed in COS-1 by scintillation proximity assay; how it was run: as §1
T3 sequence (Q07869 whole entry): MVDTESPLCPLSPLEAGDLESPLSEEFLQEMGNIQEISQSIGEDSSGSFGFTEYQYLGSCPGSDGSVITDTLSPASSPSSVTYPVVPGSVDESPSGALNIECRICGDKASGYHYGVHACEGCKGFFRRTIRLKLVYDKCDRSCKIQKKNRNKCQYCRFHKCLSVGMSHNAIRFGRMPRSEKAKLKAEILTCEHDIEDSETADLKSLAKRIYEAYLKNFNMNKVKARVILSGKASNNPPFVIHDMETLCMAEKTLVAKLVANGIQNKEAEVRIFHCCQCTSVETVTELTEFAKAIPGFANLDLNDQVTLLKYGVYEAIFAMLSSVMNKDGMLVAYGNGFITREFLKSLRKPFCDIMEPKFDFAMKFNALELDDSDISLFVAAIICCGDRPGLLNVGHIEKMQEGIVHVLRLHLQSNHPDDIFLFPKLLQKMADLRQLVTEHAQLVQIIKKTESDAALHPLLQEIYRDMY

[5] = target: T4, Peroxisome proliferator-activated receptor delta (Homo sapiens, UniProt Q03181); test: Binding affinity to PPARdelta by scintillation proximity assay; how it was run: as §1
T4 sequence (Q03181 whole entry): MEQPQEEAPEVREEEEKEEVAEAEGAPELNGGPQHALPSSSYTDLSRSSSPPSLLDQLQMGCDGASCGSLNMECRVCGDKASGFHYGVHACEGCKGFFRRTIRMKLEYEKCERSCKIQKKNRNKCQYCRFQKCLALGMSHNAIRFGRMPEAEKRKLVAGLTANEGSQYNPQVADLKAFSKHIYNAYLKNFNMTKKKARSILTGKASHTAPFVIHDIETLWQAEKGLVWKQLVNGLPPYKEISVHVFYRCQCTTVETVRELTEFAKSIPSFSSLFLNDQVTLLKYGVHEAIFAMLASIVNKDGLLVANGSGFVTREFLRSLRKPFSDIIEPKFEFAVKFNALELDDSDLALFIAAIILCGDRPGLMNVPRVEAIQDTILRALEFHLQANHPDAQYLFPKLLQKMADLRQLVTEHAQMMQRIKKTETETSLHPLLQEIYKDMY

[6] = Drug uptake in db/db C57BLKS/J-m +/+ Leprdb mouse at 10 mg/kg, po qd for 10 days measured in day 11 by LC-MS/MS analysis; type: ADME, organism-based; parameters: dose 10 mg/kg, route oral; details: in vivo
How it was run: (§3)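 Male db/db (C57BLKS/J-m +/+Leprdb) mice aged 12−13 weeks, seven per group, gavaged once daily with compound in 0.25% methylcellulose vehicle. Total compound exposure measured at study end: plasma acidified with 0.5 M formate buffer pH 3.0, protein precipitated with acetonitrile, quantified by LC−MS−MS against calibration curves in control plasma.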

Rattus norvegicus [7] = test: Dose normalized AUC in rat at 2 mg/kg, po by LC-MS/MS analysis; type: ADME, organism-based; parameters: dose 2 mg/kg, route oral; details: in vivo
How it was run: (§4)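 Rat pharmacokinetics: 2 mpk oral in 5% methylcellulose, 0.5 mpk iv in ethanol/PEG400/water (1/4/5). Blood sampled at set intervals; plasma acidified with 0.5 M formate buffer pH 3.0, acetonitrile-precipitated, quantified by LC−MS−MS against spiked control-plasma calibration curves.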

Rattus norvegicus [8] = test: Plasma clearance in rat at 0.5 mg/kg, iv and 2 mg/kg, po by LC-MS/MS analysis; type: ADME, organism-based; details: in vivo; how it was run: as §4
[9] = Half life in rat at 0.5 mg/kg, iv and 2 mg/kg, po by LC-MS/MS analysis; type: ADME, organism-based; details: in vivo; how it was run: as §4
[10] = Oral bioavailability in rat at 2 mg/kg by LC-MS/MS analysis; type: ADME, organism-based; details: in vivo; how it was run: as §4
[11] = target: T1, Peroxisome proliferator-activated receptor gamma; test: Partial agonist activity at human PPARgamma LBD assessed as activation of CBP1-453 by HTRF assay; type: functional
[12] = target: T1, Peroxisome proliferator-activated receptor gamma; test: Partial agonist activity at human PPARgamma LBD assessed as activation of PGC1 by HTRF assay; type: functional
[13] = target: T1, Peroxisome proliferator-activated receptor gamma; test: Partial agonist activity at human PPARgamma LBD assessed as activation of Src-1 by HTRF assay; type: functional
[14] = target: T1, Peroxisome proliferator-activated receptor gamma; test: Partial agonist activity at human PPARgamma LBD assessed as activation of PBP by HTRF assay; type: functional
Mus musculus [15] = test: Antidiabetic activity in db/db C57BLKS/J-m +/+ Leprdb mouse assessed as reduction of glucose level at 30 mg/kg, po qd for 10 days measured on 11 relative to control; type: functional; parameters: scale not given: the % may be the effect or the level left
How it was run: (§5)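 Male db/db (C57BLKS/J-m +/+Leprdb) mice, 12−13 weeks old, seven per group, chow and water freely available; once-daily oral gavage in 0.25% methylcellulose vehicle for 11 days. Tail blood drawn just before next dose on days 0, 4, 7 and 11 for plasma glucose. Value is percent correction versus vehicle control; mean of n = 7; rosiglitazone 10 mpk positive control.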

[16] = target: T2, Peroxisome proliferator-activated receptor gamma (Homo sapiens); test: Binding affinity to human wild type PPARgamma LBD expressed in COS1 cells co-expressing GAL4 by scintillation proximity assay; type: cell-based; details: COS-1
COS-1 = test: Binding affinity to human PPARgamma LBD Y473A mutant expressed in COS1 cells co-expressing GAL4 by scintillation proximity assay; type: cell-based
Mus musculus [17] = test: Antidiabetic activity in db/db C57BLKS/J-m +/+ Leprdb mouse assessed as reduction of glucose level at 10 mg/kg, po qd for 10 days measured on 11 relative to control; type: functional; parameters: scale not given: the % may be the effect or the level left; how it was run: as §5
Mus musculus [18] = test: Antidiabetic activity in db/db C57BLKS/J-m +/+ Leprdb mouse assessed as reduction of glucose level at 20 mg/kg, po qd for 10 days measured on 11 relative to control; type: functional; parameters: scale not given: the % may be the effect or the level left; how it was run: as §5
[19] = AUC in db/db C57BLKS/J-m +/+ Leprdb mouse at 10 mg/kg, po qd for 10 days measured on day 11; type: ADME, organism-based; parameters: dose 10 mg/kg, route oral; details: plasma; how it was run: as §3
Mus musculus [20] = test: Toxicity in po dosed db/db C57BLKS/J-m +/+ Leprdb mouse assessed as increase in water content of epididymal fat pad administered qd for 10 days measured on day 11 by vaccum drying method; type: organism-based; details: in vivo, 240 h
How it was run: (§6)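 Male db/db mice, seven per group, gavaged daily in 0.25% methylcellulose; after day 11 dosing epididymal fat pads excised, weighed, vacuum centrifugal-dried over 24 h, reweighed to give water content; mean of seven determinations.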

Rattus norvegicus [21] = test: Antidiabetic activity in obese insulin resistant Zucker fa/fa rat assessed as decrease in free fatty acids level in plasma at 1 to 100 mg/kg qd for 7 days; type: functional, organism-based
How it was run: (§7)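 Obese insulin-resistant Zucker fa/fa rats (n = 8) dosed daily for 7 days with vehicle or compound. Tail-nick blood taken 1 day before dosing and 1 day after the seventh dose; plasma insulin by rat insulin RIA, free fatty acids and triglyceride by enzymatic kits per manufacturer instructions.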

Rattus norvegicus [22] = test: Antidiabetic activity in obese insulin resistant Zucker fa/fa rat assessed as decrease in insulin level in plasma at 1 to 100 mg/kg qd for 7 days; type: functional, organism-based; how it was run: as §7
Rattus norvegicus [23] = test: Antidiabetic activity in obese insulin resistant Zucker fa/fa rat assessed as decrease in triglyceride level in plasma at 1 to 100 mg/kg qd for 7 days; type: functional, organism-based; how it was run: as §7
Rattus norvegicus [24] = test: Antidiabetic activity in obese insulin resistant Zucker fa/fa rat assessed as decrease in insulin level in plasma administered qd for 7 days
Mus musculus [25] = test: Toxicity in db/db C57BLKS/J-m +/+ Leprdb mouse assessed as increase in water content of epididymal fat pad at 10 to 50 mg/kg, po qd for 10 days measured on day 11 by vaccum drying method; type: organism-based; parameters: dose 10-50 mg/kg, route oral; details: in vivo, 240 h; how it was run: as §6

COc1ccc2c(-n3c(=O)n(Cc4ccc(Cl)c(O[C@H](C)C(=O)O)c4)c4ccccc43)noc2c1 showed an IC50 [1] of 6.9 nM, an EC50 [2] of 28.1 nM and an Emax [3] of 31%. The IC50 [4] was greater than 50000 nM, the IC50 [5] was greater than 50000 nM and the AUC at 240 h [6] was 576 µM·h. For the same molecule, the AUC/dose (Rattus norvegicus [7]) was 1.5 µM·kg·h/mg, the clearance (Rattus norvegicus [8]) was 11.4 mL/min/kg and the half-life [9] was 5 h. The bioavailability [10] was 48%, the EC50 [11] was greater than 50000 nM and the EC50 [12] was 2 nM. The EC50 [13] was greater than 50000 nM, the EC50 [14] was 3 nM and the Activity (Mus musculus [15]) was 39%.

In the case of C[C@]1(c2cccc(Cn3c(=O)n(-c4noc5cc(Cl)ccc45)c4ccccc43)c2)OC(=O)NC1=O, the Emax [3] is reported as 101%, the Activity [16] is reported as “Active” and the Activity (COS-1) is reported as “Active”. It also gave an Activity (Mus musculus [17]) of 84%.

Molecule COc1ccc2c(-n3c(=O)n(Cc4cc([C@@]5(C)OC(=O)NC5=O)ccc4Cl)c4ccccc43)noc2c1 has an IC50 [1] of 9.9 nM, an EC50 [2] of 9.1 nM and an Emax [3] of 26%. It also gave an IC50 [4] greater than 50000 nM, an IC50 [5] greater than 50000 nM and an AUC at 240 h [6] of 104 µM·h. The AUC/dose (Rattus norvegicus [7]) was 0.8 µM·kg·h/mg, the clearance (Rattus norvegicus [8]) was 29.7 mL/min/kg and the half-life [9] was 3.8 h. It also gave a bioavailability [10] of 49%, an EC50 [11] greater than 50000 nM and an EC50 [12] of 2 nM. It also gave an EC50 [13] greater than 50000 nM, an EC50 [14] of 1820 nM and an Activity (Mus musculus [18]) of 29%.

In the case of CN(CCOc1ccc(CC2SC(=O)NC2=O)cc1)c1ccccn1 (stereo not drawn) [ROSIGLITAZONE], the Activity [16] is reported as “Active”, the Activity (COS-1) is reported as “inactive” and the Activity (Mus musculus [17]) is reported as 60%. The AUC at 240 h [19] was 220 µM·h, the Activity (Mus musculus [20]) was “Dose-dependent effect” and the Activity (Rattus norvegicus [21]) was “Active”. The Activity (Rattus norvegicus [22]) was “Active”, the Activity (Rattus norvegicus [23]) was “Active” and the ED50 (Rattus norvegicus [24]) was 312 µM·h.

Work on C[C@]1(c2cccc(Cn3c(=O)n(-c4noc5cc(Cl)ccc45)c4ccccc43)c2)OC(O)=NC1=O yielded an IC50 [1] of 49.1 nM, an EC50 [2] of 102 nM and an IC50 [4] greater than 50000 nM. The IC50 [5] was greater than 50000 nM, the AUC at 240 h [6] was 1160 µM·h and the AUC/dose (Rattus norvegicus [7]) was 1.9 µM·kg·h/mg. The clearance (Rattus norvegicus [8]) was 26.5 mL/min/kg, the half-life [9] was 3 h and the bioavailability [10] was 117%. The Activity (Mus musculus [25]) was “Non-toxic”.

Reference: ChEMBL document CHEMBL1944523, “Benzimidazolones: a new class of selective peroxisome proliferator-activated receptor γ (PPARγ) modulators” (J Med Chem, 2011)
